Measurements taken from ChEMBL document CHEMBL4371071, “Muscarinic agonist, (±)-quinuclidin-3-yl-(4-fluorophenethyl)(phenyl)carbamate: High affinity, but low subtype selectivity for human M1 - M5 muscarinic acetylcholine receptors” (Bioorg Med Chem Lett, 2019).

Target: T1, Muscarinic acetylcholine receptor M5 (Homo sapiens, UniProt P08912)
T1 sequence (P08912 whole entry): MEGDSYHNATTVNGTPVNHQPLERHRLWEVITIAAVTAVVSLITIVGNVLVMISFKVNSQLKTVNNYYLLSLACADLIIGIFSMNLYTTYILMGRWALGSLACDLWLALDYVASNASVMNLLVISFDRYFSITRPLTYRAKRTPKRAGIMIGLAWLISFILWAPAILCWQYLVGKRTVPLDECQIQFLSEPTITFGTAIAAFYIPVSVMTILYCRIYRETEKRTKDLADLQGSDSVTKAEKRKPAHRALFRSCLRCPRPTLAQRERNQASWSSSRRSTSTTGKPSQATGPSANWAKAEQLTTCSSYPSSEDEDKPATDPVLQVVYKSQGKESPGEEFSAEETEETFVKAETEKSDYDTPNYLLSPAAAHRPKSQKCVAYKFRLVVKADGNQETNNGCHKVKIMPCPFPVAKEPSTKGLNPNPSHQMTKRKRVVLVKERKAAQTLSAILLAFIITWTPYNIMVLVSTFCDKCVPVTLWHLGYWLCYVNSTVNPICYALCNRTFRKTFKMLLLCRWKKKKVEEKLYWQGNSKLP
Assay: Displacement of [3H]NMS from human M5 AChR expressed in CHO cell membranes after 1 to 2 hrs by liquid scintillation spectrometry method
Settings: not given
How it was run: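 CHO membranes expressing human M5 (10 µg protein/well) with 0.3 nM [3H]NMS and analog (1 nM–100 µM) in 50 mM Tris-HCl pH 7.4, 2 h at 25 °C. Filtered on GF/B, counted by scintillation. IC50 converted to Ki; three independent experiments in duplicate.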

Row | Structure (SMILES) | Ki [nM]
1 | COc1ccc(CCN(C(=O)OC2C[C@H]3CC[C@H](C2)N3C)c2ccccc2)cc1 (stereo partly drawn) | 240
2 | COc1ccc(CCN(C(=O)OC2C[C@H]3CC[C@H](C2)N3C)c2ccccc2)cc1OC (stereo partly drawn) | 1370
3 | CN1CCCC(OC(=O)N(CCc2ccc(F)cc2)c2ccccc2)C1 (stereo not drawn) | 150
4 | COc1ccc(COC(=O)N(c2ccccc2)C2CN3CCC2CC3)cc1 (stereo not drawn) | 470
5 | COc1ccc(CCCOC(=O)N(c2ccccc2)C2CN3CCC2CC3)cc1F (stereo not drawn) | 260
6 | COc1ccc(CCOC(=O)N(c2ccccc2)C2CN3CCC2CC3)cc1 (stereo not drawn) | 230
7 | CN1CCC(OC(=O)N(CCc2ccc(F)cc2)c2ccccc2)CC1 | 60
8 | Cc1ccc(CCCOC(=O)N(c2ccccc2)C2CN3CCC2CC3)cc1F (stereo not drawn) | 130
9 | COc1ccc(CCN(C(=O)OC2CCN(C)CC2)c2ccccc2)cc1 | 190
10 | COc1ccc(COC(=O)N(c2ccccc2)C2CN3CCC2CC3)cc1OC (stereo not drawn) | 550
11 | COc1ccc(CCOC(=O)N(c2ccccc2)C2CN3CCC2CC3)cc1OC (stereo not drawn) | 3490

Target: T2, Muscarinic acetylcholine receptor M1 (Homo sapiens, UniProt P11229)
T2 sequence (P11229 whole entry): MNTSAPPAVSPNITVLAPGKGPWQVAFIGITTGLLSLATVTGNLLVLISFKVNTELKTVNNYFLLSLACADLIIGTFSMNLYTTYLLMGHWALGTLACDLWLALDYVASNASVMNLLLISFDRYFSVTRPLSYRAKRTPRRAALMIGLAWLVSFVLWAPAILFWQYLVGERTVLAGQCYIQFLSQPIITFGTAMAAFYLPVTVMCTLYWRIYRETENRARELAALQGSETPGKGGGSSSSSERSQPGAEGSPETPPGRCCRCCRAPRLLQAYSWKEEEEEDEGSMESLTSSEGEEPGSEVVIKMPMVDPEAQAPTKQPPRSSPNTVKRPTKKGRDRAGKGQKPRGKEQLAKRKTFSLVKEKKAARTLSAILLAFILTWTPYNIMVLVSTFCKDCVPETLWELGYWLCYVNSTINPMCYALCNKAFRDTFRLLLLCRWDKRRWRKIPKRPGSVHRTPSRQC
Assay: Displacement of [3H]NMS from human M1 AChR expressed in CHO cell membranes after 1 to 2 hrs by liquid scintillation spectrometry method
Type: cell-based
Settings: not given

Row | Structure (SMILES) | Ki [nM]
12 | COc1ccc(CCN(C(=O)OC2C[C@H]3CC[C@H](C2)N3C)c2ccccc2)cc1 (stereo partly drawn) | 350
13 | COc1ccc(CCN(C(=O)OC2C[C@H]3CC[C@H](C2)N3C)c2ccccc2)cc1OC (stereo partly drawn) | 1870
14 | CN1CCCC(OC(=O)N(CCc2ccc(F)cc2)c2ccccc2)C1 (stereo not drawn) | 120
15 | COc1ccc(COC(=O)N(c2ccccc2)C2CN3CCC2CC3)cc1 (stereo not drawn) | 710
16 | COc1ccc(CCCOC(=O)N(c2ccccc2)C2CN3CCC2CC3)cc1F (stereo not drawn) | 430
17 | COc1ccc(CCOC(=O)N(c2ccccc2)C2CN3CCC2CC3)cc1 (stereo not drawn) | 760
18 | CN1CCC(OC(=O)N(CCc2ccc(F)cc2)c2ccccc2)CC1 | 70
19 | Cc1ccc(CCCOC(=O)N(c2ccccc2)C2CN3CCC2CC3)cc1F (stereo not drawn) | 200
20 | COc1ccc(CCN(C(=O)OC2CCN(C)CC2)c2ccccc2)cc1 | 280
21 | COc1ccc(COC(=O)N(c2ccccc2)C2CN3CCC2CC3)cc1OC (stereo not drawn) | 770
22 | COc1ccc(CCOC(=O)N(c2ccccc2)C2CN3CCC2CC3)cc1OC (stereo not drawn) | 6980

Target: T3, Muscarinic acetylcholine receptor M3 (Homo sapiens, UniProt P20309)
Assay: Displacement of [3H]NMS from human M3 AChR expressed in CHO cell membranes after 1 to 2 hrs by liquid scintillation spectrometry method
Type: cell-based
Settings: not given
Target sequence in this assay (P20309 whole entry): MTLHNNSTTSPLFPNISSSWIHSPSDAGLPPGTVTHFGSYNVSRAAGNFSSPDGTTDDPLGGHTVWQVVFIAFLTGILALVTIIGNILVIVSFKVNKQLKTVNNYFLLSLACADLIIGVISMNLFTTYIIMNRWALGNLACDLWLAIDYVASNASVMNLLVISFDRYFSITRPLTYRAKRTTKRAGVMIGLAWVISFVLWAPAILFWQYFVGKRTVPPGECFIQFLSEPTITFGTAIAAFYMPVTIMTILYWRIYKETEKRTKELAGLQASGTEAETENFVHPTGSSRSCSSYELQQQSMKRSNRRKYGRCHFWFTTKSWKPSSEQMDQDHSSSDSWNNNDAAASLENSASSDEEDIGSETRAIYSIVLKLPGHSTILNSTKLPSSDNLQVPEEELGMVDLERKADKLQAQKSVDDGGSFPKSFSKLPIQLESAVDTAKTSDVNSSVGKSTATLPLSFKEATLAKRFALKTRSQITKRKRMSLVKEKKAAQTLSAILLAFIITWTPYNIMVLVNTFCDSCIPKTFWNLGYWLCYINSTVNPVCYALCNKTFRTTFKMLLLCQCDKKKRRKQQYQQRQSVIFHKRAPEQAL

Row | Structure (SMILES) | Ki [nM]
23 | COc1ccc(CCN(C(=O)OC2C[C@H]3CC[C@H](C2)N3C)c2ccccc2)cc1 (stereo partly drawn) | 270
24 | COc1ccc(CCN(C(=O)OC2C[C@H]3CC[C@H](C2)N3C)c2ccccc2)cc1OC (stereo partly drawn) | 2800
25 | CN1CCCC(OC(=O)N(CCc2ccc(F)cc2)c2ccccc2)C1 (stereo not drawn) | 350
26 | COc1ccc(COC(=O)N(c2ccccc2)C2CN3CCC2CC3)cc1 (stereo not drawn) | 1150
27 | COc1ccc(CCCOC(=O)N(c2ccccc2)C2CN3CCC2CC3)cc1F (stereo not drawn) | 250
28 | COc1ccc(CCOC(=O)N(c2ccccc2)C2CN3CCC2CC3)cc1 (stereo not drawn) | 420
29 | CN1CCC(OC(=O)N(CCc2ccc(F)cc2)c2ccccc2)CC1 | 140
30 | Cc1ccc(CCCOC(=O)N(c2ccccc2)C2CN3CCC2CC3)cc1F (stereo not drawn) | 130
31 | COc1ccc(CCN(C(=O)OC2CCN(C)CC2)c2ccccc2)cc1 | 570
32 | COc1ccc(COC(=O)N(c2ccccc2)C2CN3CCC2CC3)cc1OC (stereo not drawn) | 1020
33 | COc1ccc(CCOC(=O)N(c2ccccc2)C2CN3CCC2CC3)cc1OC (stereo not drawn) | 2760

Species on record: Homo sapiens
Assay: Selectivity ratio of Ki for displacement of [3H]NMS from human M1 AChR expressed in CHO cell membranes to Ki for displacement of [3H]NMS from human M5 AChR expressed in CHO cell membranes
Settings: not given

Row | Structure (SMILES) | Ratio Ki
34 | COc1ccc(CCN(C(=O)OC2C[C@H]3CC[C@H](C2)N3C)c2ccccc2)cc1 (stereo partly drawn) | 1.5
35 | COc1ccc(CCN(C(=O)OC2C[C@H]3CC[C@H](C2)N3C)c2ccccc2)cc1OC (stereo partly drawn) | 1.4
36 | CN1CCCC(OC(=O)N(CCc2ccc(F)cc2)c2ccccc2)C1 (stereo not drawn) | 0.8
37 | COc1ccc(COC(=O)N(c2ccccc2)C2CN3CCC2CC3)cc1 (stereo not drawn) | 1.5
38 | COc1ccc(CCCOC(=O)N(c2ccccc2)C2CN3CCC2CC3)cc1F (stereo not drawn) | 1.7
39 | COc1ccc(CCOC(=O)N(c2ccccc2)C2CN3CCC2CC3)cc1 (stereo not drawn) | 3.3
40 | CN1CCC(OC(=O)N(CCc2ccc(F)cc2)c2ccccc2)CC1 | 1.2
41 | Cc1ccc(CCCOC(=O)N(c2ccccc2)C2CN3CCC2CC3)cc1F (stereo not drawn) | 1.5
42 | COc1ccc(CCN(C(=O)OC2CCN(C)CC2)c2ccccc2)cc1 | 1.5
43 | COc1ccc(COC(=O)N(c2ccccc2)C2CN3CCC2CC3)cc1OC (stereo not drawn) | 1.4
44 | COc1ccc(CCOC(=O)N(c2ccccc2)C2CN3CCC2CC3)cc1OC (stereo not drawn) | 2

Target: T4, Muscarinic acetylcholine receptor M5 (Homo sapiens) (UniProt P08912)
T4 sequence (whole entry): T1 sequence (P08912 whole entry)
Assay: Displacement of [3H]NMS from human M5 AChR expressed in CHO cell membranes at 100 uM after 1 to 2 hrs by liquid scintillation spectrometry method relative to control
Settings: not given
How it was run: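 CHO membranes expressing human M5 (10 µg protein/well) with 0.3 nM [3H]NMS and analog (1 nM–100 µM) in 50 mM Tris-HCl pH 7.4, 2 h at 25 °C. […] Filtered on GF/B, counted by scintillation. IC50 converted to Ki; three independent experiments in duplicate.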

Row | Structure (SMILES) | Imax [%]
45 | COc1ccc(CCN(C(=O)OC2C[C@H]3CC[C@H](C2)N3C)c2ccccc2)cc1 (stereo partly drawn) | 97.9
46 | COc1ccc(CCN(C(=O)OC2C[C@H]3CC[C@H](C2)N3C)c2ccccc2)cc1OC (stereo partly drawn) | 95.9
47 | CN1CCCC(OC(=O)N(CCc2ccc(F)cc2)c2ccccc2)C1 (stereo not drawn) | 99.9
48 | CN1[C@@H]2CC[C@H]1C[C@@H](OC(=O)C(CO)c1ccccc1)C2 (stereo partly drawn) | 96.7
49 | COc1ccc(COC(=O)N(c2ccccc2)C2CN3CCC2CC3)cc1 (stereo not drawn) | 97.1
50 | COc1ccc(CCCOC(=O)N(c2ccccc2)C2CN3CCC2CC3)cc1F (stereo not drawn) | 99.4
51 | COc1ccc(CCOC(=O)N(c2ccccc2)C2CN3CCC2CC3)cc1 (stereo not drawn) | 98.9
52 | CN1CCC(OC(=O)N(CCc2ccc(F)cc2)c2ccccc2)CC1 | 100
53 | Cc1ccc(CCCOC(=O)N(c2ccccc2)C2CN3CCC2CC3)cc1F (stereo not drawn) | 99.9
54 | COc1ccc(CCN(C(=O)OC2CCN(C)CC2)c2ccccc2)cc1 | 99.7
55 | COc1ccc(COC(=O)N(c2ccccc2)C2CN3CCC2CC3)cc1OC (stereo not drawn) | 98.7
56 | COc1ccc(CCOC(=O)N(c2ccccc2)C2CN3CCC2CC3)cc1OC (stereo not drawn) | 94

Target: T5, Muscarinic acetylcholine receptor M1 (Homo sapiens) (UniProt P11229)
T5 sequence (whole entry): T2 sequence (P11229 whole entry)
Settings: CHO, at 100 µM

Row | Structure (SMILES) | Imax [%]
57 | COc1ccc(CCN(C(=O)OC2C[C@H]3CC[C@H](C2)N3C)c2ccccc2)cc1 (stereo partly drawn) | 99.7
58 | COc1ccc(CCN(C(=O)OC2C[C@H]3CC[C@H](C2)N3C)c2ccccc2)cc1OC (stereo partly drawn) | 95.3
59 | CN1CCCC(OC(=O)N(CCc2ccc(F)cc2)c2ccccc2)C1 (stereo not drawn) | 99.9
60 | COc1ccc(COC(=O)N(c2ccccc2)C2CN3CCC2CC3)cc1 (stereo not drawn) | 97.9
61 | COc1ccc(CCCOC(=O)N(c2ccccc2)C2CN3CCC2CC3)cc1F (stereo not drawn) | 100
62 | COc1ccc(CCOC(=O)N(c2ccccc2)C2CN3CCC2CC3)cc1 (stereo not drawn) | 98.4
63 | CN1CCC(OC(=O)N(CCc2ccc(F)cc2)c2ccccc2)CC1 | 100
64 | Cc1ccc(CCCOC(=O)N(c2ccccc2)C2CN3CCC2CC3)cc1F (stereo not drawn) | 100
65 | COc1ccc(CCN(C(=O)OC2CCN(C)CC2)c2ccccc2)cc1 | 99.8
66 | COc1ccc(COC(=O)N(c2ccccc2)C2CN3CCC2CC3)cc1OC (stereo not drawn) | 96.8
67 | COc1ccc(CCOC(=O)N(c2ccccc2)C2CN3CCC2CC3)cc1OC (stereo not drawn) | 90.6

Target: T3, Muscarinic acetylcholine receptor M3
Settings: CHO, at 100 µM
Target sequence in this assay (P20309 whole entry, looked up): as the sequence (P20309 whole entry) above

Row | Structure (SMILES) | Imax [%]
68 | COc1ccc(CCN(C(=O)OC2C[C@H]3CC[C@H](C2)N3C)c2ccccc2)cc1 (stereo partly drawn) | 98.9
69 | COc1ccc(CCN(C(=O)OC2C[C@H]3CC[C@H](C2)N3C)c2ccccc2)cc1OC (stereo partly drawn) | 88.8
70 | CN1CCCC(OC(=O)N(CCc2ccc(F)cc2)c2ccccc2)C1 (stereo not drawn) | 99
71 | COc1ccc(COC(=O)N(c2ccccc2)C2CN3CCC2CC3)cc1 (stereo not drawn) | 95.7
72 | COc1ccc(CCCOC(=O)N(c2ccccc2)C2CN3CCC2CC3)cc1F (stereo not drawn) | 99.8
73 | COc1ccc(CCOC(=O)N(c2ccccc2)C2CN3CCC2CC3)cc1 (stereo not drawn) | 99.3
74 | CN1CCC(OC(=O)N(CCc2ccc(F)cc2)c2ccccc2)CC1 | 100
75 | Cc1ccc(CCCOC(=O)N(c2ccccc2)C2CN3CCC2CC3)cc1F (stereo not drawn) | 100
76 | COc1ccc(CCN(C(=O)OC2CCN(C)CC2)c2ccccc2)cc1 | 99.7
77 | COc1ccc(COC(=O)N(c2ccccc2)C2CN3CCC2CC3)cc1OC (stereo not drawn) | 95.4
78 | COc1ccc(CCOC(=O)N(c2ccccc2)C2CN3CCC2CC3)cc1OC (stereo not drawn) | 85.9
